Data as given in ChEMBL document CHEMBL4396880, “Development of Small-Molecules Targeting Receptor Activator of Nuclear Factor-κB Ligand (RANKL)-Receptor Activator of Nuclear Factor-κB (RANK) Protein-Protein Interaction by Structure-Based Virtual Screening and Hit Optimization” (J Med Chem, 2019).
Calls of active or inactive are those of the source. The rule behind the calls is not given here. Bridge positions count the residues as written; N and C are the ends. Peptide text beside a SMILES is read from it.

Key:
[1] = target: T1, Tumor necrosis factor ligand superfamily member 11/11A (Mus musculus) (UniProt O35235+O35305); experiment: Inhibition of RANKL-RANK protein-protein interaction in C57/BL6 mouse bone marrow macrophage assessed as suppression of M-CSF/mRANKL-induced osteoclastogenesis by measuring reduction in TRAP activity at 5 uM measured after 3 days by colorimetric assay relative to control
T1 sequence (O35305 31-625 partner limits assumed, one chain of several): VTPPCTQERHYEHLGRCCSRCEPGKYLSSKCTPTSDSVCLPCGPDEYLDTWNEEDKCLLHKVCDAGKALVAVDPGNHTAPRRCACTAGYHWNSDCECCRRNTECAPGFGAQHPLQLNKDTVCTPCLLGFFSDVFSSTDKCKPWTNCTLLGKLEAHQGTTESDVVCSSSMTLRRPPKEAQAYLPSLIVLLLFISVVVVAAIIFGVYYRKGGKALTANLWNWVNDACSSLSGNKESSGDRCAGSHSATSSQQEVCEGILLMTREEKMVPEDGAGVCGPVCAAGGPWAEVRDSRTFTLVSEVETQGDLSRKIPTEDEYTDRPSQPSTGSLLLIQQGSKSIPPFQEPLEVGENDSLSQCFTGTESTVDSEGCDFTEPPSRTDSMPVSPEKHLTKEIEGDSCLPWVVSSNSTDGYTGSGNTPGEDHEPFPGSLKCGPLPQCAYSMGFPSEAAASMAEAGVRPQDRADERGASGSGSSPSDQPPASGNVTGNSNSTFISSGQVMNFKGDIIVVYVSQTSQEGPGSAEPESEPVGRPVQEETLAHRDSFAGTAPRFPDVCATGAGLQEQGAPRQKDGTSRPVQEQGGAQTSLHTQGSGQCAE
How it was run: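 BMMs were incubated with the test compound at 5 μM, together with RANKL (50 ng/mL) and M-CSF (20 ng/mL), for 3 days. Osteoclastogenesis was then read out as tartrate-resistant acid phosphatase (TRAP) activity.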

[2] = target: T2, Tumor necrosis factor ligand superfamily member 11 (Mus musculus, UniProt O35235); experiment: Binding affinity to mouse N-terminal His6-Trx-tagged RANKL ectodomain (157 to 316 residues) expressed in Escherichia coli BL21 (DE3) by isothermal titration calorimetric assay
T2 sequence (O35235 whole entry): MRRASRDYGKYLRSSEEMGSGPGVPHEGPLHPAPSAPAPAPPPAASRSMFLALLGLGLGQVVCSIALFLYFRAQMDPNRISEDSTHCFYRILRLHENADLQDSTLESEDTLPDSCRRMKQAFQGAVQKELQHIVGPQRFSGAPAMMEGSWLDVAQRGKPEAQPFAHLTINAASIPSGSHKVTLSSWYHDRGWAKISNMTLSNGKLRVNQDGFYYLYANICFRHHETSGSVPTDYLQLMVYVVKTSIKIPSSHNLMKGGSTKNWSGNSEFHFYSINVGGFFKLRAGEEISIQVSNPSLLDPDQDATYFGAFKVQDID

[3] = target: T3, Tumor necrosis factor ligand superfamily member 11 (Homo sapiens, UniProt O14788); experiment: Binding affinity to human RANKL by surface plasmon resonance analysis
T3 sequence (O14788 whole entry): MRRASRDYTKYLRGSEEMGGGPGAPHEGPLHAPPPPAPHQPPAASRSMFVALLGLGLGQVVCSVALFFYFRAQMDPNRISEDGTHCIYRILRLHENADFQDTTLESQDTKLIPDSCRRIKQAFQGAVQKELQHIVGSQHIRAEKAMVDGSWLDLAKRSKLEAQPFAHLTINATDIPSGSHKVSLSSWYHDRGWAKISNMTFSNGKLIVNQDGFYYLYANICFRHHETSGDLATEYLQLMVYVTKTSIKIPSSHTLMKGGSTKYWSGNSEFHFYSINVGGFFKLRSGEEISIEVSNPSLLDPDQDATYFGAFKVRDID

[4] = Cytotoxicity against M-CSF-stimulated C57/BL6 mouse bone marrow macrophages assessed as cell viability at 10 uM measured after 2 days by MTT assay (reference value: 100%); type: cell-based; settings: M-CSF-stimulated bone marrow macrophages (BMDM), read-out: Activity
[5] = target: T1, Tumor necrosis factor ligand superfamily member 11/11A (Mus musculus); experiment: (§1) Inhibition of RANKL-RANK protein-protein interaction in C57/BL6 mouse bone marrow macrophage assessed as suppression of M-CSF/mRANKL-induced osteoclast differentiation by measuring decrease in nuclei size of F-actin ring formation at 5 uM supplemented with fresh medium containing compounds every 2 days for 5 to 6 days by rhodamine phalloidin/DAPI staining-based microscopic analysis; type: protein assay
[6] = target: T1, Tumor necrosis factor ligand superfamily member 11/11A (Mus musculus); experiment: as §1, with “multinucleated TRAP+ cells” for “nuclei size of F-actin ring formation”, “TRAP” for “rhodamine phalloidin/DAPI”; type: cell-based
How it was run: (§2)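 Bone marrow macrophages were exposed to the test compound at the indicated concentrations for 5 days under M-CSF/RANKL stimulation. TRAP-positive multinucleated cells were then counted as the measure of osteoclast formation.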

[7] = target: T1, Tumor necrosis factor ligand superfamily member 11/11A (Mus musculus); experiment: as §1, with “multinucleated TRAP+ cells” for “nuclei size of F-actin ring formation at 5 uM”, “TRAP” for “rhodamine phalloidin/DAPI”; type: cell-based; how it was run: as §2
[8] = target: T1, Tumor necrosis factor ligand superfamily member 11/11A (Mus musculus); experiment: as §1, with “number” for “size”; type: protein assay

Structure (SMILES)	inhibition [1]	further results
Cc1cccc(C)c1NCC(Cc1c[nH]c2ccccc12)NC(=O)CCc1ccccc1 (centres undefined)	23.1%	–
Cc1ccccc1NC(=O)C(Cc1c[nH]c2ccccc12)NC(=O)CCc1ccccc1 (centres undefined)	74.2%	–
CC[C@H](C)[C@H](NC(=O)[C@H](CC(C)C)NC(=O)[C@H](Cc1ccc(O)cc1)NC(=O)[C@@H]1CSSC[C@H](NC(=O)[C@@H](N)Cc2ccc(O)cc2)C(=O)N[C@@H](CCC(=O)O)C(=O)N[C@@H]([C@@H](C)CC)C(=O)N[C@@H](CCC(=O)O)C(=O)N[C@@H](Cc2ccccc2)C(=O)N1)C(=O)N[C@@H](CCCNC(=N)N)C(=O)O (H-YCEIEFCYLIR-OH; disulfide 2-7)	–	Kd [2]: 284 µM; Kd [3]: 284 µM
N=C(N)NCCC[C@H](NC(=O)[C@H](CCCNC(=N)N)NC(=O)[C@H](Cc1ccc(O)cc1)NC(=O)[C@@H]1CSSC[C@H](NC(=O)[C@@H](N)Cc2ccc(O)cc2)C(=O)N[C@@H](Cc2c[nH]c3ccccc23)C(=O)N[C@@H](CC(N)=O)C(=O)N[C@@H](CO)C(=O)N[C@@H](CC(=O)O)C(=O)N[C@@H](CS)C(=O)N[C@@H](CCC(=O)O)C(=O)N[C@@H](CS)C(=O)N1)C(=O)O (H-YCWNSDCECCYRR-OH; disulfide 2-10)	–	Kd [2]: 17.3 µM; Kd [3]: 17.3 µM
Cc1cccc(C)c1NC(=O)C(Cc1c[nH]c2cc(F)ccc12)NC(=O)CCc1ccccc1 (racemic)	89.4%	viability at 48 h, 10 µM [4]: 103%; Kd [3]: 3.5 µM; inhibition [5]: Dose-dependent effect; inhibition [6]: 100%; inhibition [7]: Dose-dependent effect; inhibition [8]: Dose-dependent effect
Cc1cccc(C)c1NC(=O)C(Cc1c[nH]c2ccccc12)NC(=O)CCc1ccc(Cl)cc1 (racemic)	89%	viability at 48 h, 10 µM [4]: 102%; Kd [3]: 3.1 µM; inhibition [5]: Dose-dependent effect; inhibition [6]: 100%; inhibition [7]: Dose-dependent effect; inhibition [8]: Dose-dependent effect
Cc1cccc(C)c1NC(=O)C(Cc1c[nH]c2ccccc12)NC(=O)CCc1ccccc1 (racemic) [listing 1 of 2 here]	–	viability at 48 h, 10 µM [4]: 110%; Kd [3]: 2.7 µM
CN(C)c1ccc(NC(=O)C(Cc2c[nH]c3ccccc23)NC(=O)CCc2ccccc2)cc1 (racemic)	70.6%	–
COc1ccc(CCC(=O)NC(Cc2c[nH]c3ccccc23)C(=O)Nc2c(C)cccc2C)cc1 (racemic)	16.9%	–
COc1ccc(NC(=O)C(Cc2c[nH]c3ccccc23)NC(=O)CCc2ccccc2)cc1 (racemic)	59%	–
COc1ccc2[nH]cc(CC(NC(=O)CCc3ccccc3)C(=O)Nc3c(C)cccc3C)c2c1 (racemic)	84.4%	–
COc1cccc(CCC(=O)NC(Cc2c[nH]c3ccccc23)C(=O)Nc2c(C)cccc2C)c1 (racemic)	41.7%	–
CS(=O)(=O)c1ccc(NC(=O)C(Cc2c[nH]c3ccccc23)NC(=O)CCc2ccccc2)cc1 (racemic)	69.9%	–
Cc1ccc(NC(=O)C(Cc2c[nH]c3ccccc23)NC(=O)CCc2ccccc2)cc1 (racemic)	69.9%	–
Cc1cccc(C)c1NC(=O)C(Cc1c[nH]c2ccc(F)cc12)NC(=O)CCc1ccccc1 (racemic)	83.9%	–
Cc1cccc(C)c1NC(=O)C(Cc1c[nH]c2ccccc12)NC(=O)CCC1CC1 (racemic)	57.4%	–
Cc1cccc(C)c1NC(=O)C(Cc1c[nH]c2ccccc12)NC(=O)CCC1CCCC1 (racemic)	14%	–
Cc1cccc(C)c1NC(=O)C(Cc1c[nH]c2ccccc12)NC(=O)CCC1CCCCC1 (racemic)	35.4%	–
Cc1cccc(C)c1NC(=O)C(Cc1c[nH]c2ccccc12)NC(=O)CCCCc1ccccc1 (racemic)	82%	–
Cc1cccc(C)c1NC(=O)C(Cc1c[nH]c2ccccc12)NC(=O)CCCc1ccccc1 (racemic)	79.3%	–

Structure (SMILES)	inhibition [1]	further results
Cc1cccc(C)c1NC(=O)C(Cc1c[nH]c2ccccc12)NC(=O)CCc1ccc(F)cc1 (racemic)	33.6%	–
Cc1cccc(C)c1NC(=O)C(Cc1c[nH]c2ccccc12)NC(=O)CCc1cccc(Cl)c1 (racemic)	69.5%	–
Cc1cccc(C)c1NC(=O)C(Cc1c[nH]c2ccccc12)NC(=O)CCc1cccc(F)c1 (racemic)	56.8%	–
Cc1cccc(C)c1NC(=O)C(Cc1c[nH]c2ccccc12)NC(=O)CCc1ccccc1 (racemic) [listing 2 of 2 here]	90.3%	inhibition [5]: Dose-dependent effect; inhibition [6]: 100%; inhibition [7]: Dose-dependent effect; inhibition [8]: Dose-dependent effect
Cc1cccc(C)c1NC(=O)C(Cc1c[nH]c2ccccc12)NC(=O)CCc1cccnc1 (racemic)	66.5%	–
Cc1cccc(C)c1NC(=O)C(Cc1c[nH]c2ccccc12)NC(=O)CCc1cccs1 (racemic)	65.4%	–
Cc1cccc(C)c1NC(=O)C(Cc1c[nH]c2ccccc12)NC(=O)CCc1ccncc1 (racemic)	41.4%	–
Cc1cccc(C)c1NC(=O)C(Cc1c[nH]c2ccccc12)NC(=O)CCc1ccsc1 (racemic)	52.2%	–
Cc1cccc(C)c1NC(=O)C(Cc1c[nH]c2ccccc12)NC(=O)CCc1nccs1 (racemic)	86.3%	–
Cc1cccc(C)c1NC(=O)C(Cc1c[nH]c2ccccc12)NC(=O)Cc1ccccc1 (racemic)	52.1%	–
Cc1cccc(C)c1NC(=O)C(Cc1c[nH]c2ccccc12)NCCCCCc1ccccc1 (racemic)	87.2%	–
Cc1cccc(C)c1NC(=O)C(Cc1c[nH]c2ccccc12)NCCCCc1ccccc1 (racemic)	83.3%	–
Cc1cccc(C)c1NC(=O)C(Cc1c[nH]c2ccccc12)NCCc1ccccc1 (racemic)	76.5%	–
O=C(CCc1ccccc1)NC(Cc1c[nH]c2ccccc12)C(=O)Nc1ccc(C(F)(F)F)cc1 (racemic)	72%	–
O=C(CCc1ccccc1)NC(Cc1c[nH]c2ccccc12)C(=O)Nc1ccc(F)cc1 (racemic)	70.3%	–
O=C(CCc1ccccc1)NC(Cc1c[nH]c2ccccc12)C(=O)Nc1ccc(N2CCOCC2)cc1 (racemic)	64.8%	–
O=C(CCc1ccccc1)NC(Cc1c[nH]c2ccccc12)C(=O)Nc1ccccc1 (racemic)	55.3%	–
O=C(CCc1ccccc1)NC(Cc1c[nH]c2ccccc12)C(=O)Nc1ccccc1F (racemic)	74%	–
Cc1cccc(C)c1NC(=O)C(Cc1c[nH]c2ccccc12)NC(=O)CCc1ccccc1 (single isomer, unassigned; (+))	Active	–
Cc1cccc(C)c1NC(=O)C(Cc1c[nH]c2ccccc12)NC(=O)CCc1ccccc1 (single isomer, unassigned; (-))	Active	–
